# According to ChEMBL document CHEMBL1132954, “Synthesis and structure-activity relationships of chiral allosteric modifiers of hemoglobin” (2000):
# Where “and” joins values, the source holds several entries; their conditions need not be identical. Identical values can stand only once.
# Assays:
# [1] = molecular target: T1, Hemoglobin HbA (Homo sapiens) (UniProt P69905+P68871); experiment: Oxygen pressure at which hemoglobin is 50% saturated with oxygen in the presence of the effector.; format: functional
# T1 sequence (P68871 2-147 partner limits assumed): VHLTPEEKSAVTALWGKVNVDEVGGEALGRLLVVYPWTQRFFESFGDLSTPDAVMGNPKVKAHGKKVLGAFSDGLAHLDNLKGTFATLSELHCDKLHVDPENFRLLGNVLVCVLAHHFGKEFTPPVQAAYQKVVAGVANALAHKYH
# T1 sequence (P69905 2-142 limits assumed): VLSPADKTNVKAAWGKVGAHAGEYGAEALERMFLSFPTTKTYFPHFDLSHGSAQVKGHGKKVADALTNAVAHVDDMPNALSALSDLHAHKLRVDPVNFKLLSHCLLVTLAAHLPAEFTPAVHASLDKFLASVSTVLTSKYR
# Outline: (§1)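 Purified stripped human adult Hb in 50 mM bis-Tris, 100 mM NaCl, pH 7.2, at 60-70 µM heme, with effector at 0.5 mM. Catalase and EDTA were added, and the sample was saturated with carbogen. The curve was recorded on a Hemox analyzer as O₂ pressure was lowered over 45-60 min, with saturation read at 577/586.2 nm. P50 came from linear regression of 40-60% saturation points. Single runs, each with its own no-effector control.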
# [2] = molecular target: T1, Hemoglobin HbA (Homo sapiens); experiment: Ratio of P50e to P50c (P50 control value with no effector present, 5 mmHg); format: functional; outline: as §1
# [3] = Hill coefficient at 50% saturation in the presence of effector
# [4] = The difference between P50e and P50c tested.; format: functional
# Outline: (§2)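 Heparinized whole blood from healthy volunteers, kept on ice, was given the effector sodium salt from a 200 mM DMSO stock to 5.0 mM final. It was tonometered about 10-12 min at 37 °C and equilibrated at 20%, 40% and 60% O₂. pH, pCO₂, pO₂ and sO₂ were read by blood gas analyzer and co-oximeter, at least in duplicate. ΔP50 = P50e − P50c.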
# Homo sapiens [5] = species: Homo sapiens; experiment: (§3) P50e is the value in the presence of the effector in whole blood in experiment 2 (in vitro); format: functional; outline: as §2
# Homo sapiens [6] = species: Homo sapiens; experiment: (§4) P50C is the control value in whole blood in experiment.; format: functional; outline: as §2
# Homo sapiens [7] = species: Homo sapiens; experiment: (§5) P50e is the value in the presence of the effector in whole blood in experiment 1 (in vitro); format: functional; outline: as §2
# [8] = as §3; format: functional, Homo sapiens; outline: as §2
# [9] = as §4; format: functional, Homo sapiens; outline: as §2
# [10] = P50e is the value in the presence of the effector in whole blood in experiment 3 (in vitro); format: functional, Homo sapiens; outline: as §2
# [11] = as §5; format: functional, Homo sapiens; outline: as §2
P50e [1],P50e/P50c [2],Hill coefficient (n50) [3],Compound,further results
9.8 mmHg,2,2.8,"CCC(Oc1ccc(CC(=O)Nc2cc(C)cc(C)c2)cc1)C(=O)O (single isomer, unassigned; (-))",–
8.4 mmHg,1.7,2.4,COCC(C)(Oc1ccc(CC(=O)Nc2cc(C)cc(C)c2)cc1)C(=O)O (centres undefined),–
6.6 mmHg,1.3,2.5 and 2.2,"Cc1cc(C)cc(NC(=O)Cc2ccc(OC(C)C(=O)O)cc2)c1 (single isomer, unassigned; (-)) [listing 1 of 2 here]",ΔP50 (P50e minus P50c) [4]: 12.3 mmHg
5.9 mmHg,1.2,2.5,Cc1cc(C)cc(NC(=O)Cc2ccc(OC(F)C(=O)O)cc2)c1 (centres undefined),–
23.4 mmHg,4.7,2.3 and 1.47,Cc1cc(C)cc(NC(=O)Cc2ccc(OC(C)(C)C(=O)O)cc2)c1 [EFAPROXIRAL],P50e (Homo sapiens [5]): 73.4 mmHg; P50c (Homo sapiens [6]): 29.8 mmHg; ΔP50 (P50e minus P50c) [4]: 45.2 mmHg; P50e (Homo sapiens [7]): 76.5 mmHg
7.6 mmHg,1.5,2.4,Cc1cc(C)cc(NC(=O)Cc2ccc(OC3(C(=O)O)CCOC3C)cc2)c1 (centres undefined),–
7.7 mmHg,1.5,2.8,Cc1cc(C)cc(NC(=O)Cc2ccc(O[C@@]3(C(=O)O)CCO[C@@H]3C)cc2)c1,–
9.3 mmHg,1.9,2.6 and 2,Cc1cc(C)cc(NC(=O)Cc2ccc(OC(C)C(=O)O)cc2)c1 (racemic) [listing 1 of 2 here],ΔP50 (P50e minus P50c) [4]: 18.2 mmHg
–,–,–,Cc1cc(C)cc(NC(=O)Cc2ccc(OC(C)C(=O)O)cc2)c1 (racemic) [listing 2 of 2 here],P50e (Homo sapiens [5]): 43.5 mmHg; P50c (Homo sapiens [6]): 27.2 mmHg; P50e (Homo sapiens [7]): 47.2 mmHg
13.1 mmHg,2.6,2.6,CCC(Oc1ccc(CC(=O)Nc2cc(C)cc(Cl)c2)cc1)C(=O)O (centres undefined),–
9.1 mmHg,1.8,2.6,CCC(Oc1ccc(CC(=O)Nc2ccc3c(c2)CCC3)cc1)C(=O)O (centres undefined),–
13.3 mmHg,2.7,2.4,CCC(C)(Oc1ccc(CC(=O)Nc2cc(C)cc(C)c2)cc1)C(=O)O (stereo in doubt; 10),–
19.9 mmHg,4,2.6 and 1.8,Cc1cc(C)cc(NC(=O)Cc2ccc(O[C@@]3(C(=O)O)CCC[C@@H]3C)cc2)c1,P50e [8]: 46.8 mmHg; P50c [9]: 25.7 mmHg; P50e [10]: 42.4 mmHg; P50e [11]: 49.7 mmHg; ΔP50 (P50e minus P50c) [4]: 20.6 mmHg
14 mmHg,2.8,2.4,Cc1cc(Cl)cc(NC(=O)Cc2ccc(OC3(C(=O)O)CCC(C)C3)cc2)c1 (centres undefined),–
13.8 mmHg,2.8,2.6,CC1CCCC1(Oc1ccc(CC(=O)Nc2ccc3c(c2)CCC3)cc1)C(=O)O (centres undefined),–
18 mmHg,3.6,2.7,"CCC(Oc1ccc(CC(=O)Nc2cc(C)cc(C)c2)cc1)C(=O)O (single isomer, unassigned; (+))",–
10.5 mmHg,2.1,2.3,CCC(C)(Oc1ccc(CC(=O)Nc2cc(C)cc(C)c2)cc1)C(=O)O (stereo in doubt; (-)-10),–
16.6 mmHg,3.3,2.5,CCC(C)(Oc1ccc(CC(=O)Nc2cc(C)cc(Cl)c2)cc1)C(=O)O (centres undefined),–
21 mmHg,4.4,2.4,Cc1cc(Cl)cc(NC(=O)Cc2ccc(OC(C)(C)C(=O)O)cc2)c1,–
7.6 mmHg,1.5,2.4,Cc1cc(C)cc(NC(=O)Cc2ccc(OC3(C(=O)O)CCOCC3)cc2)c1,–

P50e [1],P50e/P50c [2],Hill coefficient (n50) [3],Compound,further results
–,–,–,"Cc1cc(C)cc(NC(=O)Cc2ccc(OC(C)C(=O)O)cc2)c1 (single isomer, unassigned; (-)) [listing 2 of 2 here]",P50e (Homo sapiens [5]): 40.5 mmHg; P50c (Homo sapiens [6]): 27.8 mmHg; P50e (Homo sapiens [7]): 39.7 mmHg
12.9 mmHg,2.6,2.5,Cc1cc(C)cc(NC(=O)Cc2ccc(OC3(C(=O)O)CCC(C)C3)cc2)c1 (centres undefined),–
21.6 mmHg,4.3,2.3 and 1.6,Cc1cc(C)cc(NC(=O)Cc2ccc(OC3(C(=O)O)CCCC3C)cc2)c1 (racemic),P50e (Homo sapiens [5]): 67.2 mmHg; P50c (Homo sapiens [6]): 26.5 mmHg; ΔP50 (P50e minus P50c) [4]: 40.1 mmHg; P50e (Homo sapiens [7]): 66 mmHg
30.7 mmHg,6.1,2.4 and 1.6,Cc1cc(C)cc(NC(=O)Cc2ccc(O[C@]3(C(=O)O)CCC[C@H]3C)cc2)c1,P50e (Homo sapiens [5]): 72.5 mmHg; P50c (Homo sapiens [6]): 27.9 mmHg; ΔP50 (P50e minus P50c) [4]: 47.6 mmHg; P50e (Homo sapiens [7]): 78.5 mmHg
17 mmHg,3.4,2.5,CCCCC(Oc1ccc(CC(=O)Nc2cc(C)cc(C)c2)cc1)C(=O)O (centres undefined),–
9.8 mmHg,2,2.6 and 1.9,"Cc1cc(C)cc(NC(=O)Cc2ccc(OC(C)C(=O)O)cc2)c1 (single isomer, unassigned; (+)) [listing 1 of 2 here]",ΔP50 (P50e minus P50c) [4]: 20.7 mmHg
10.6 mmHg,2.1,2.3,CCC(C)(Oc1ccc(CC(=O)Nc2ccc3c(c2)CCC3)cc1)C(=O)O (centres undefined),–
6.3 mmHg,1.3,2.7,CC(Oc1ccc(CC(=O)Nc2ccc3c(c2)CCC3)cc1)C(=O)O (centres undefined),–
10.3 mmHg,2.1,2.5,Cc1cc(C)cc(NC(=O)Cc2ccc(OC3(C(=O)O)CCCC(C)C3)cc2)c1 (centres undefined),–
15.3 mmHg,3,2.6,CC(C)(Oc1ccc(CC(=O)Nc2ccc3c(c2)CCC3)cc1)C(=O)O,–
–,–,–,"Cc1cc(C)cc(NC(=O)Cc2ccc(OC(C)C(=O)O)cc2)c1 (single isomer, unassigned; (+)) [listing 2 of 2 here]",P50e (Homo sapiens [5]): 48.7 mmHg; P50c (Homo sapiens [6]): 27.3 mmHg; P50e (Homo sapiens [7]): 47.4 mmHg
16.1 mmHg,3.2,2.5,CCCC(Oc1ccc(CC(=O)Nc2cc(C)cc(C)c2)cc1)C(=O)O (centres undefined),–
12.7 mmHg,2.5,2.6,CC1CCC(Oc2ccc(CC(=O)Nc3ccc4c(c3)CCC4)cc2)(C(=O)O)C1 (centres undefined),–
17.4 mmHg,3.5,2.4,"CCC(C)(Oc1ccc(CC(=O)Nc2cc(C)cc(C)c2)cc1)C(=O)O (single isomer, unassigned; (+))",–
9.3 mmHg,1.9,2.6,Cc1cc(C)cc(NC(=O)Cc2ccc(O[C@]3(C(=O)O)CCO[C@H]3C)cc2)c1,–
13 mmHg,2.6,2.7,CCC(Oc1ccc(CC(=O)Nc2cc(C)cc(C)c2)cc1)C(=O)O (stereo in doubt; 32),–
9.4 mmHg,1.9,2.6,Cc1cc(Cl)cc(NC(=O)Cc2ccc(OC(C)C(=O)O)cc2)c1 (centres undefined),–
11.7 mmHg,2.3,2.7,CCCC(C)(Oc1ccc(CC(=O)Nc2cc(C)cc(C)c2)cc1)C(=O)O (centres undefined),–
25.7 mmHg,5.1,2.4 and 1.66,Cc1cc(C)cc(NC(=O)Cc2ccc(OC3(C(=O)O)CCCC3)cc2)c1,P50e (Homo sapiens [5]): 67.7 mmHg; P50C (Homo sapiens [6]): 28.9 mmHg; ΔP50 (P50e minus P50c) [4]: 42.3 mmHg; P50e (Homo sapiens [7]): 74.7 mmHg
21.9 mmHg,4.4,2.4,Cc1cc(Cl)cc(NC(=O)Cc2ccc(OC3(C(=O)O)CCCC3C)cc2)c1 (centres undefined),–
